Activity calls are given as the source filed them. The calls are words filed in the database; no cut-off is given here.
Tests used:
[1] = (§1) Cytotoxicity against mouse RAW264.7 cells assessed as cell viability at 10 to 100 uM treated for 24 hrs in absence of LPS by MTT assay; format: cell-based; details: RAW264.7 cells, read-out: Activity
How it was run: (§2)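 Macrophages in high-glucose DMEM + 10% heat-inactivated FBS, 2 mM glutamine, 37 °C, 5% CO2; exposed 24 h to 10, 50, 100 μM with or without LPS 1 μg/mL; MTT added 4 h, formazan dissolved in DMSO, A570, expressed as % of control; four independent experiments.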

RAW264.7 [2] = assay: Inhibition of LPS-induced COX2 expression in mouse RAW264.7 cells at 100 uM incubated for 24 hrs post LPS induction by ELISA relative to control; format: functional; details: RAW264.7, 24 h, read-out: INH
How it was run: (§3)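 LPS (1 μg/mL) for 4 h, then compound at 10, 50, 100 μM for 24 h; cells lysed in RIPA, spun 12,000×g 10 min, protein normalised by BCA to 0.1 mg/mL; target (TNF-α, HO-1, IL-10 or COX-2) quantified by sandwich ELISA kit with mouse-specific polyclonal antibodies; four independent experiments.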

RAW264.7 [3] = assay: Antiinflammatory activity in mouse RAW264.7 cells assessed as reduction in LPS-induced TNFalpha levels incubated for 24 hrs post LPS induction by ELISA; format: functional, cell-based; how it was run: as §3
[4] = Drug degradation in phosphate buffer assessed as H2S release by measuring test compound half life at 40 uM measured every 5 mins in presence of TECP by UV-Vis spectrometry; format: physicochemical
How it was run: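 Sulfide release at 37.5 °C: donor (40 mM THF stock) added to pH 7.4 phosphate buffer with 1.0 mM TECP; aliquots taken every 5 min into methylene blue cocktail (zinc acetate, N,N-dimethyl-1,4-phenylenediamine, FeCl3 in HCl), A670 read 15 min later; H2S from Na2S calibration curve; concentration vs time curve; four independent experiments.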

[5] = (§4) Cytotoxicity against mouse RAW264.7 cells assessed as cell viability at 10 to 100 uM treated for 24 hrs post LPS induction by MTT assay; format: cell-based; details: RAW264.7 cells, read-out: Activity; how it was run: as §2
RAW264.7 [6] = assay: Antiinflammatory activity in mouse RAW264.7 cells assessed as increase in IL10 levels at 10 to 100 uM measured after 24 hrs in absence of LPS by ELISA; format: functional, cell-based
How it was run: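 Macrophages exposed 24 h to 10, 50, 100 μM without LPS; lysates (RIPA, 12,000×g spin) normalised by BCA to 0.1 mg/mL protein; IL-10 measured by mouse-specific sandwich ELISA kit; four independent experiments, mean ± SD.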

RAW264.7 [7] = assay: Antiinflammatory activity in mouse RAW264.7 cells assessed as increase in LPS-induced HO-1 expression at 100 uM incubated for 24 hrs post LPS induction by ELISA relative to contol; format: functional; how it was run: as §3
HepG2 = assay: Cytotoxicity against human HepG2 cells assessed as reduction in cell survival after 24 hrs by MTT assay; format: cell-based; details: HepG2, 24 h
RAW264.7 [8] = assay: Antiinflammatory activity in mouse RAW264.7 cells assessed as LPS-induced TNFalpha levels at 100 uM incubated for 24 hrs post LPS induction by ELISA relative to control; format: functional; how it was run: as §3
RAW264.7 [9] = assay: Antiinflammatory activity in mouse RAW264.7 cells assessed as increase in LPS-induced IL10 levels at 10 to 100 uM incubated for 24 hrs post LPS induction by ELISA; format: functional, cell-based; how it was run: as §3
L02 = assay: Cytotoxicity against human LO2 cells assessed as reduction in cell survival after 24 hrs by MTT assay; format: cell-based; details: L02, 24 h
[10] = molecular target: T1, Nitric oxide synthase, inducible (Mus musculus) (UniProt P29477); assay: Inhibition of iNOS in mouse RAW264.7 cells assessed as reduction in LPS-induced NO production administered for 24 hrs post LPS induction by Griess method; format: cell-based
T1 sequence (whole entry): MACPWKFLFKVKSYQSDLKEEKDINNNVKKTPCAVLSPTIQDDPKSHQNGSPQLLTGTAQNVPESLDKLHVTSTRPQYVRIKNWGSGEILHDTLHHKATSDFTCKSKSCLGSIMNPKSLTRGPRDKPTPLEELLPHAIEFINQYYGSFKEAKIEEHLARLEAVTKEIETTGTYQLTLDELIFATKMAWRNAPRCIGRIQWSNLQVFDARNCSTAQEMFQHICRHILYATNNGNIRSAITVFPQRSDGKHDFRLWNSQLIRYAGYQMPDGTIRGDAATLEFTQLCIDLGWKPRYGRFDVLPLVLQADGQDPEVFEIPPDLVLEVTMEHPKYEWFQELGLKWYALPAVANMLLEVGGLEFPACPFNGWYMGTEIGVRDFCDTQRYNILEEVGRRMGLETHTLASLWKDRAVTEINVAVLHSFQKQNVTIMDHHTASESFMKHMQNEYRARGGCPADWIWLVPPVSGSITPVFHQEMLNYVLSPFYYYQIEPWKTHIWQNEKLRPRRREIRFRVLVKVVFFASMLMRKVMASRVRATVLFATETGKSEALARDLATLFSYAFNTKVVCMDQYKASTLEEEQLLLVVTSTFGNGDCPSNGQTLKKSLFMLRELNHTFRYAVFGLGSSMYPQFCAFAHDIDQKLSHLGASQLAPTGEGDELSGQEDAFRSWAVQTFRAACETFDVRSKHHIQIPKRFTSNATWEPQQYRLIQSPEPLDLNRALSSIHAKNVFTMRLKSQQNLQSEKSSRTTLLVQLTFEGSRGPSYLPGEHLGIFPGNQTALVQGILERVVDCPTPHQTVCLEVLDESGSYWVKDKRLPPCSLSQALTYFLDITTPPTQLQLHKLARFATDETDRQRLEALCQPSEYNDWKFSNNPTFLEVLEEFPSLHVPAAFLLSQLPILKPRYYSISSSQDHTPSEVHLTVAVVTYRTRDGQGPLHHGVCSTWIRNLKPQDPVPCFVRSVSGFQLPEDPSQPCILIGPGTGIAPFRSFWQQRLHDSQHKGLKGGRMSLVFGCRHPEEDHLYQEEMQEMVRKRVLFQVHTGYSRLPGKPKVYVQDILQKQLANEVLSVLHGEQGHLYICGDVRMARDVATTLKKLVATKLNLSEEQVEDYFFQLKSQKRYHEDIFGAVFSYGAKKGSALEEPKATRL
How it was run: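 RAW264.7 cells stimulated with LPS 1 μg/mL for 4 h, then compound (10, 50, 100 μM) for 24 h; culture medium reacted with Griess reagents I and II, absorbance 570 nm; nitrite from sodium nitrite standard curve (0–100 μM in medium); four independent experiments, mean ± SD.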

RAW264.7 [11] = assay: Antiinflammatory activity in mouse RAW264.7 cells assessed as increase in LPS-induced HO-1 expression incubated for 24 hrs post LPS induction by ELISA; format: functional, cell-based; how it was run: as §3
[12] = Drug degradation in phosphate buffer assessed as H2S release by measuring test compound half life at 40 uM measured every 5 mins in presence of L-cysteine by UV-Vis spectrometry; format: physicochemical
How it was run: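 Sulfide release at 37.5 °C: donor (40 mM THF stock) added to pH 7.4 phosphate buffer with 1.0 mM L-cysteine; aliquots taken every 5 min into zinc acetate/N,N-dimethyl-1,4-phenylenediamine/FeCl3 in HCl, A670 read 15 min later; H2S quantified against Na2S standard curve (5–150 μM); release curve plotted vs time; four independent experiments.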

RAW264.7 [13] = assay: Inhibition of LPS-induced COX2 expression in mouse RAW264.7 cells at 10 to 100 uM incubated for 24 hrs post LPS induction by ELISA; format: functional, cell-based; how it was run: as §3
RAW264.7 [14] = assay: as §1; format: cell-based; details: raw264.7, 24 h, 100 µM; how it was run: as §2
RAW264.7 [15] = assay: as §4; format: cell-based; details: raw264.7, 24 h, 100 µM; how it was run: as §2
Danio rerio [16] = organism: Danio rerio; assay: Toxicity in AB zebrafish embryo assessed as rate of embryo malformation at 0.5 to 20 uM measured at 96 hrs post fertilization by stereoscopic dissecting light microscopic analysis relative to DMF; format: organism-based; details: in vivo
How it was run: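 AB embryos exposed from 4 hpf through 96 hpf to compound or DMF vehicle (1:1000); malformations scored at 96 hpf under stereoscopic dissecting microscope; 100 embryos per group in three replicates; three independent experiments, mean ± SD.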

Danio rerio [17] = organism: Danio rerio; assay: Toxicity in AB zebrafish embryo assessed as reduction in hatching rate of embryos up to 5 uM measured at 48 hrs post fertilization by dissecting light microscopic analysis; format: organism-based; details: in vivo
How it was run: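 AB embryos exposed from 4 to 72 hpf to compound (0.5–20 μM) or DMF vehicle (1:1000), one embryo per well; hatch rate scored at 48 hpf; n=100 per group in three replicates; three independent experiments, mean ± SD.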

Structure (SMILES)	half-life at 40 µM [4] [min]	IC50 (HepG2) [mM]	IC50 (L02) [mM]	other results
CC(C)Cc1ccc(C(C)C(=O)Oc2ccc(-c3cc(=S)ss3)cc2)cc1 (stereo not drawn)	1.4	0.923	0.889	viability at 24 h, up to 100 µM [1]: 70 to 110%; inhibition at 100 µM (RAW264.7 [2]): 60%; Activity (RAW264.7 [3]): Dose-dependent effect; viability at 24 h, up to 100 µM [5]: 70 to 110%; Activity (RAW264.7 [6]): Active; fold change (FC) (RAW264.7 [7]): >3; Activity (RAW264.7 [8]): 5 - 20%; Activity (RAW264.7 [9]): Active; inhibition [10]: Dose-dependent effect; Activity (RAW264.7 [11]): Dose-dependent effect
COc1ccc2cc(C(C)C(=O)Oc3ccc(-c4cc(=S)ss4)cc3)ccc2c1 (stereo not drawn)	3.1	1.12	1.04	
O=C(/C=C/c1ccccc1)Oc1ccc(-c2cc(=S)ss2)cc1	1.9	1.08	0.536	
O=C(O)CCCCC1CCSS1 (stereo not drawn) [LIPOIC ACID, ALPHA]				half-life at 40 µM [12]: 118 min
O=C(CCCCC1CCSS1)Oc1ccc2ccc(=O)oc2c1 (stereo not drawn)		0.917	2.54	half-life at 40 µM [12]: 4.6 min
COc1ccc2cc(C(C)C(=O)Oc3ccc(C(N)=S)cc3)ccc2c1 (stereo not drawn) [ATB-346]	13.4	0.228	3.61	viability at 24 h, up to 100 µM [1]: 70 to 110%; Activity (RAW264.7 [3]): Dose-dependent effect; inhibition (RAW264.7 [13]): Active; viability at 24 h, up to 100 µM [5]: 70 to 110%; Activity (RAW264.7 [6]): Active; fold change (FC) (RAW264.7 [7]): <=2; Activity (RAW264.7 [9]): Active; inhibition [10]: Dose-dependent effect; Activity (RAW264.7 [11]): Dose-dependent effect
COc1ccc2c(c1)c(CC(=O)Oc1ccc(-c3cc(=S)ss3)cc1)c(C)n2C(=O)c1ccc(Cl)cc1	1.8	3.29	0.337	Activity (RAW264.7 [14]): Non-Toxic; Activity (RAW264.7 [3]): Dose-dependent effect; inhibition (RAW264.7 [13]): Active; Activity (RAW264.7 [15]): Non-Toxic; Activity (RAW264.7 [6]): Active; fold change (FC) (RAW264.7 [7]): <=2; Activity (Danio rerio [16]): 2%; Activity (RAW264.7 [8]): 5 - 20%; Activity (RAW264.7 [9]): Active; inhibition [10]: Dose-dependent effect; Activity (Danio rerio [17]): Toxic; Activity (RAW264.7 [11]): Dose-dependent effect
Oc1ccc(-c2cc(=S)ss2)cc1	3.9			
NC(=S)c1ccc(OC(=O)/C=C/c2ccccc2)cc1	4.4	0.41	> 0.8	
NC(=S)c1ccccc1	0.9			

Second part, led by results:

half-life at 40 µM [4] [min]	Structure (SMILES)	IC50 (HepG2) [mM]	IC50 (L02) [mM]	other results
3.4	CC(C(=O)Oc1ccc(-c2cc(=S)ss2)cc1)c1cccc(C(=O)c2ccccc2)c1 (stereo not drawn)	1.28	0.544	
9.8	CC(C(=O)Oc1ccc(C(N)=S)cc1)c1cccc(C(=O)c2ccccc2)c1 (stereo not drawn)	1.07	1.18	
14.4	NC(=S)c1ccc(OC(=O)c2ccc(Cl)cc2)cc1	1.06	> 0.8	
3.1	CC1=C(CC(=O)Oc2ccc(C(N)=S)cc2)c2cc(F)ccc2/C1=C\c1ccc([S+](C)[O-])cc1 (stereo not drawn)	1.08	1.48	
7.1	NC(=S)c1ccc(OC(=O)c2ccccc2Cl)cc1	1.06	1.09	
3.3	CC(C(=O)Oc1ccc(C(N)=S)cc1)c1ccc(-c2ccccc2)c(F)c1 (stereo not drawn)	1.68	> 0.8	
